Screening data as filed in PubChem.
PREPL inhibitor: inhibits the human prolyl oligopeptidase-like enzyme | Q4J6C6 | recombinant PREPL, fluorescence polarization activity-based probe | inhibition, % at 5.96 µM | 320,000 tested, 0.68% active | AID 2751; in the data active = inhibition above about 43%
Fh CTSL1 inh: blocks F. hepatica cathepsin L1 in PFM18AAP counter-screen; recombinant F. hepatica cathepsin L1, Z-Leu-Arg-MCA fluorescence; inhibition, % at 5.96 µM; 300,000 tested, 0.49% active; AID 1906;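 active = inhibition above the mean of all tested compounds plus 3 SD, set per screening campaign, cut at about 17% in these data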
UCH37 DUB inh: human UCH37 deubiquitinating enzyme inhibition; inhibition, % (no concentration beside the values); 330,000 tested, 0.33% active; purified proteasome/UCH37, Ub-AMC cleavage fluorescence; Q9Y5K5; AID 588478;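 active = mean inhibition over replicate wells above about 20%, limit read from the data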
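Material: Human UCH37 enzyme supplied as purified proteasome complex | Schedule: 30 min preincubation with enzyme, 25 min cleavage at room temperature | Detection: AMC fluorescence 355/460 nm | Measure: % inhibition of Ub-AMC cleavage fluorescence | Controls: Wells without proteasome as full block, compound-free enzyme plus substrate as uninhibited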
PP1 counter: counter-screen for PP5 inhibitors: inhibitors of human PP1-alpha; inhibition, % at 6.7 µM; P62136; 320,000 tested, 0.9% active; purified PP1alpha, OMFP fluorescence; AID 2235;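 active = inhibition above the mean inhibition of all tested compounds plus 3 SD, computed separately for each screening campaign, cut at about 15% in these data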
Target sequence (P62136 whole entry, looked up): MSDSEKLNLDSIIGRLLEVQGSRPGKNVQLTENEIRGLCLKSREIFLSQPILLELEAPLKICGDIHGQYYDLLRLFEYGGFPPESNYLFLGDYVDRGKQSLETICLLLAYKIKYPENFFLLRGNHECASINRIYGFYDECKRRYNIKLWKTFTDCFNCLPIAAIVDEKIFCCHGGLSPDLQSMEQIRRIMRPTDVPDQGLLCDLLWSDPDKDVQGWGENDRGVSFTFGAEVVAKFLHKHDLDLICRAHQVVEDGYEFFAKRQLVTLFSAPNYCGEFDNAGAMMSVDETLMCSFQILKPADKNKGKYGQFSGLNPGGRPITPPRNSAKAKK
PP5 inh: blocks human protein phosphatase 5 activity; P53041; 320,000 tested, 0.18% active; AID 1987; purified PP5c, OMFP substrate fluorescence; inhibition, % at 6.7 µM;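 active = inhibition above the campaign's mean inhibition across all tested compounds plus 3 SD, cut at about 9.5% in these data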
UBC13 polyUb: blocks human UBC13 polyubiquitin chain formation. TR-FRET. P61088. 330,000 tested, 0.47% active. inhibition, % at 20 µM; in the data active = inhibition above about 45%, passing the limit was not always enough
Target sequence (P61088 whole entry, looked up): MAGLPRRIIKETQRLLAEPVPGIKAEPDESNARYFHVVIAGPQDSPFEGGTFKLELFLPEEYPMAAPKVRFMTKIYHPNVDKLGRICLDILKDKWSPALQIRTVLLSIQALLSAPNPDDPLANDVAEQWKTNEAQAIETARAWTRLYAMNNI
PP1 inh confirm: confirmation of human PP1 phosphatase inhibitors; shares compounds with PP1 counter; purified PP1alpha, OMFP substrate fluorescence; 1,900 tested, 52% active; inhibition, % at 6.7 µM;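 active = mean PP1 inhibition above a set limit taken from the earlier primary screen, cut at about 15% in these data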
PP5 counter: PP5 phosphatase inhibition, counter-screen for PP1 inhibitors; shares compounds with PP1 counter; purified PP5c, OMFP fluorescence; inhibition, % at 6.7 µM; 1,900 tested, 4% active;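 active = mean PP5 inhibition over triplicate wells above about 9.5% taken from the earlier PP1 screen, limit read from the data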
A number is an active result; – = inactive; ? = inconclusive; · = no result given. Most compounds without a hit are left out; they make up all but 2.3% or so of the library.

SMILES | PREPL inhibitor | Fh CTSL1 inh | UCH37 DUB inh | PP1 counter | PP5 inh | UBC13 polyUb | PP1 inh confirm | PP5 counter
Cc1nn(-c2ccccc2)c(C)c1C=NNC(=O)c1cc(C23CC4CC(CC(C4)C2)C3)[nH]n1 | · | · | – | · | · | · | · | ·
Cc1ccc(Cn2cc(S(=O)(=O)c3ccc(C(C)C)cc3)c(=O)c3cc4c(cc32)OCO4)cc1 | – | – | – | 18.3 | – | – | 17.9 | –
COc1ccccc1C(=O)NCC(=O)OCC(=O)Nc1cccc(S(=O)(=O)N(C)C)c1 | – | – | – | – | – | – | · | ·
COc1cccc(-c2cc3nc(-c4ccccc4)cc(=O)n3[nH]2)c1 | – | – | – | 20.6 | – | – | 23.0 | –
O=C(O)COc1ccccc1C=NNC(=O)c1cc(-c2ccc(Cl)cc2)nc2ccccc12 | · | · | – | · | · | · | · | ·
Cc1ccc(S(=O)(=O)N(CC(=O)N2CCCCCC2)c2ccccc2)cc1 | – | – | – | – | – | – | · | ·
N#C/C(=C/c1ccc(Sc2nc3ccccc3[nH]2)o1)c1ccccc1F | – | – | – | 37 | – | – | – | –
NC(=O)CC(NC(=O)c1ccc(Br)cc1)c1ccc(NCCc2ccc(F)cc2)c([N+](=O)[O-])c1 (stereo not drawn) | – | – | – | 25.1 | – | – | 25.9 | –
Nc1ccc(C(=O)N2CCCC2)cc1 | – | – | – | – | – | – | · | ·
COc1cc(/C=C(\C#N)C(=O)Nc2cccc(C(=O)O)c2)ccc1OCc1ccc(Cl)cc1 | – | – | · | 31.4 | – | – | 24.2 | –
Cc1ccc(C)c(N2CCN(C(=O)c3ccc4nc(-c5ccco5)c(-c5ccco5)nc4c3)CC2)c1 | – | – | – | 19.4 | – | – | – | –
CC1(C)CCN2CCC(C)(C)c3c(O)ccc1c32 | – | – | · | 18.5 | – | – | – | –
CN(CC1CCCO1)S(=O)(=O)c1ccc(C(=O)Nc2nc(-c3ccccn3)cs2)cc1 (stereo not drawn) | – | – | – | 29 | – | – | 28 | –
CCOC(=O)CC1(NC(=O)C2CCC(=O)N(C3CC3)C2)CCCCC1 (stereo not drawn) | – | – | – | – | – | – | · | ·
CCCc1[nH]n(-c2nc3ccccc3s2)c(=O)c1C=NCCN1CCOCC1 | – | – | – | 19.6 | – | – | – | –
COC(=O)C(Cc1ccccc1)NC(=O)C(CC(C)C)NC(=O)OC(C)(C)C (stereo not drawn) | – | – | – | – | – | – | · | ·
COc1ccc(-c2c(C(F)(F)F)[nH]n3c(=O)cc(-c4ccccc4)nc23)cc1 | – | – | – | 24.5 | – | ? | 41.9 | –
Cc1cc(C)n(Cc2ccc(C(=O)N/N=C/c3ccc(-c4ccc([N+](=O)[O-])cc4)o3)o2)n1 | – | – | · | 33 | – | – | 28 | –
NC(=O)c1cc(N)ccc1N1CCCC1 | – | – | – | – | – | – | · | ·
Nc1cc(OC(=O)c2cccs2)nn1S(=O)(=O)c1ccc(F)cc1 | – | – | – | – | – | – | · | ·
CC(=NNC(=O)c1ccccc1)C(=NO)C(=O)Nc1ccccc1 | · | · | – | · | · | · | · | ·
COc1ccc(-c2csc(NC(=O)c3ccccc3NS(=O)(=O)c3ccc(F)c(F)c3)n2)cc1 | – | – | – | 27 | 12 | – | 24 | –
CCOc1ncccc1C(=O)OCC(=O)Nc1ccc(-c2nc3ccc(C)cc3s2)cc1 | – | – | – | 18.6 | – | · | 29.4 | –
Oc1ccccc1C=NNC1=NCCCCC1 | · | · | – | · | · | · | · | ·
Cc1cccc(OCC(=O)NCC(=O)NN=Cc2c(C)[nH]c3ccccc23)c1 | · | · | – | · | · | · | · | ·
SMILES | PREPL inhibitor | Fh CTSL1 inh | UCH37 DUB inh | PP1 counter | PP5 inh | UBC13 polyUb | PP1 inh confirm | PP5 counter
N#CC1=C2N=C(N)c3ccccc3N2C2=C(C(=O)CCC2)C1c1ccccc1F (stereo not drawn) | – | – | – | – | – | – | · | ·
O=C(CSc1nc2ccc(NC(=O)CSc3nnnn3Cc3ccccc3)cc2s1)Nc1ccccc1 | – | – | – | 22.2 | – | – | – | –
O=C(Nc1nc(-c2ccccn2)cs1)C1CC(=O)N(c2ccc3c(c2)OCCO3)C1 (stereo not drawn) | – | – | – | 45 | – | – | 55 | –
O=C(NN=C/C=C/c1ccccc1)c1cc2c(ccc3ccccc32)o1 | · | · | – | · | · | · | · | ·
Cc1cccc(Nc2nnc(SCC(=O)c3ccc(Br)s3)s2)c1C | – | – | – | 21 | – | – | 21 | –
COc1cccc(C=NNC(=O)c2cccc(N3CCCC3=O)c2)c1 | · | · | – | · | · | · | · | ·
O=c1[nH]c(CSc2nnc(Nc3ccccc3)s2)nc2ccccc12 | – | – | – | 28 | – | – | 18 | –
O=C(Cc1cc(=O)[nH][nH]1)N/N=C/C=C/c1ccccc1 | – | – | · | 19 | – | – | – | –
Cc1cc(O)c(C=Nc2ccccn2)c(=O)o1 | · | · | – | · | · | · | · | ·
Cc1cccc(N2CCN(C(=O)c3ccc4c(c3)NC(=O)C(CSCc3cccc(F)c3)N4)CC2)c1C (stereo not drawn) | – | – | · | 23.5 | – | – | 28.6 | –
Oc1ccc(C=NNc2nn3cnnc3c3ccccc23)cc1 | · | · | – | · | · | · | · | ·
CCCOc1ccc(/C(O)=C2/C(=O)C(=O)N(c3ccccn3)C2c2ccc(OC)cc2)cc1C (stereo not drawn) | – | – | – | 31.5 | – | – | 23.1 | –
O=C(CCS(=O)(=O)c1ccc(F)cc1)Nc1nc(-c2ccccn2)cs1 | – | – | – | 21 | – | – | 44 | –
O=C(NCCO)c1ccc2nc(-c3ccco3)c(-c3ccco3)nc2c1 | – | – | – | – | – | – | · | ·
Cc1cccc(NCC(=O)NN=Cc2cccc(Br)c2)c1 | · | · | – | · | · | · | · | ·
O=C(O)COc1ccccc1/C=N/Nc1ccc(S(=O)(=O)Nc2ccc(Cl)cc2)cc1[N+](=O)[O-] | – | – | · | 18.9 | – | – | – | –
COc1ccc(NC(=O)CN(C)C(=O)c2c(C)nn(Cc3ccc(C)cc3)c2Cl)cc1 | – | · | – | – | – | – | · | ·
CCOc1cc(/C=N/N=C(/N)c2nonc2N)cc(Br)c1OCc1ccc(Cl)cc1 | – | – | · | 18 | – | – | – | –
COc1cc(F)ccc1S(=O)(=O)N1CCN(c2ccccc2)CC1 | – | – | – | – | – | – | – | –
CC(C)C(=O)NC(c1ccccc1)c1cc([N+](=O)[O-])c2cccnc2c1O (stereo not drawn) | – | – | – | 29 | – | – | – | 11
CCOC(=O)c1cc(-c2ccccc2)sc1NC(=O)COC(=O)c1cccc(S(N)(=O)=O)c1 | – | – | – | 19.2 | – | – | 30.5 | –
